Source: ChEMBL document CHEMBL3817796, “Discovery of Novel 15-Lipoxygenase Activators To Shift the Human Arachidonic Acid Metabolic Network toward Inflammation Resolution” (J Med Chem, 2016)

Columns and labels:
[1] = target: T1, Polyunsaturated fatty acid lipoxygenase ALOX15 (Homo sapiens) (UniProt P16050); test: Activation of wild-type His6-tagged human 15-LOX expressed in Escherichia coli Rosetta DE3 assessed as 15-HpETE formation at 40 uM pre-incubated for 1 min before arachidonic acid substrate addition by cell free assay
T1 sequence (whole entry): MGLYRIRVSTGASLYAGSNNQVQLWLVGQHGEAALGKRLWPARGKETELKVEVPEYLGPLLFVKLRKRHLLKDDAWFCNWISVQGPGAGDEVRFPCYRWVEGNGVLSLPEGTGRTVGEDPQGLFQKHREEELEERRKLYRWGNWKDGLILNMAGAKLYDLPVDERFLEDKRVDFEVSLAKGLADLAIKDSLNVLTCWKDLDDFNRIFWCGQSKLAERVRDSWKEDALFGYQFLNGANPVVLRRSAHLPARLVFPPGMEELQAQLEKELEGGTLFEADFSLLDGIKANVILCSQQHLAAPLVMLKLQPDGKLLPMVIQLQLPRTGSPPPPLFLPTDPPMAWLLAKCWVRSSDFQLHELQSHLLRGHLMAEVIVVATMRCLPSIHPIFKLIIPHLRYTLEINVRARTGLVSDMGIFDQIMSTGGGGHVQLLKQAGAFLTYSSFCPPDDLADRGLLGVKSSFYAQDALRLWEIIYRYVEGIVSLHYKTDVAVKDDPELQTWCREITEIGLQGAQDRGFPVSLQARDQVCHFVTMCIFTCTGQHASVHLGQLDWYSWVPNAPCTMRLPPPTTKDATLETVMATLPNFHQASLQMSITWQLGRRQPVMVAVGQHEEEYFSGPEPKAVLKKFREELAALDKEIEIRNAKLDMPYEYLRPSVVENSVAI

[2] = target: T2, Polyunsaturated fatty acid lipoxygenase ALOX15 (Homo sapiens, UniProt P16050); test: Binding affinity to wild-type His6-tagged human 15-LOX expressed in Escherichia coli Rosetta DE3 by SPR assay
T2 sequence (P16050 whole entry): T1 sequence (whole entry)
In short: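 15-LOX amine-coupled to a CM5 chip at 800 RU, 25 °C, in PBS-P pH 7.4. Compound concentrations in 5% DMSO injected serially; regenerated by buffer washing. KD from Hill fit of response units.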

| %max [1] [%] | Kd [2] [µM] | Compound |
| --- | --- | --- |
| 61 | 15.3 | C[n+]1cn(/N=C/c2ccccc2)c2ccccc21 |
| 84 | 4.4 | c1cc2c3c(cccc3c1)-c1n[n+]3cc4ccccn4c3cc1-2 |
